Calls of active or inactive are those of the source. No cut-off for these calls is given here.
Legend:
G411 = assay: Antiproliferative activity against human G411 cells at 1 uM incubated for 9 to 12 days by IncuCyte zoom live-cell imaging analysis; format: functional, cell-based; settings: time 9-12 day
How it was run: (§1)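 Adherent GSCs were cultured in serum-free medium with EGF and bFGF on poly-L-ornithine/laminin and plated in triplicate in 96-well plates. They were treated at 1 µM, with 1 µM SGC2096 or 0.05% DMSO as controls, for 9–12 days or until DMSO wells were confluent. Medium with drug was refreshed every 5 days. IncuCyte confluence was imaged every 8 h and normalized to each well's initial confluence.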

[1] = molecular target: Protein arginine N-methyltransferase 5 (Homo sapiens) (UniProt O14744); assay: Inhibition of PRMT5 in human G583 cells assessed as reduction in SDMA level at 1 uM after 5 days by Western blot analysis; format: cell-based; settings: time 5.0 day
Chain of Protein arginine N-methyltransferase 5 (Homo sapiens) (O14744 whole entry): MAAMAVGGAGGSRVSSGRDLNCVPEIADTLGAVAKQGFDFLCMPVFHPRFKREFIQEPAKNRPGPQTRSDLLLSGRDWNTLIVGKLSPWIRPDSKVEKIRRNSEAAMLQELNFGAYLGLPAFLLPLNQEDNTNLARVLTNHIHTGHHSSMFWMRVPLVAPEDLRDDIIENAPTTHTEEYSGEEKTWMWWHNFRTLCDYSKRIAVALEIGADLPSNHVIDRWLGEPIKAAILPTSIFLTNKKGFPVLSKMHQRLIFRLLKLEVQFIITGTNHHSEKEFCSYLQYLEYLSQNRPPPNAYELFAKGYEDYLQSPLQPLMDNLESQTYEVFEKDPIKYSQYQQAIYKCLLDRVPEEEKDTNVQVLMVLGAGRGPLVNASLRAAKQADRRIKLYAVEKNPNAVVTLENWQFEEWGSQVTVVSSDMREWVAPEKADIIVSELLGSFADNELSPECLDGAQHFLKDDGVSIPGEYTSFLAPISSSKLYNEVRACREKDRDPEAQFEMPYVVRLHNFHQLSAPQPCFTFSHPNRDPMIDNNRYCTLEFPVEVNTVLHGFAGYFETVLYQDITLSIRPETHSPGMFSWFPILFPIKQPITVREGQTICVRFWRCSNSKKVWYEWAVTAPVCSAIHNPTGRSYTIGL
How it was run: (§2)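 Symmetric dimethylarginine on SmB/B' was measured by western blot with IRDye secondary antibodies and infrared imaging.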

[2] = molecular target: Protein arginine N-methyltransferase 5 (Homo sapiens) (UniProt O14744); assay: Inhibition of PRMT5 in human G561 cells assessed as reduction in SDMA level at 1 uM after 5 days by Western blot analysis; format: cell-based; settings: time 5.0 day; how it was run: as §2
G583 = assay: Antiproliferative activity against human G583 cells at 1 uM incubated for 9 to 12 days by IncuCyte zoom live-cell imaging analysis; format: functional, cell-based; settings: time 9-12 day; how it was run: as §1
G561 = assay: Antiproliferative activity against human G561 cells at 1 uM incubated for 9 to 12 days by IncuCyte zoom live-cell imaging analysis; format: functional, cell-based; settings: time 9-12 day; how it was run: as §1
[3] = molecular target: Protein arginine N-methyltransferase 5 (Homo sapiens) (UniProt O14744); assay: Inhibition of PRMT5 in human G411 cells assessed as reduction in SDMA level at 1 uM after 5 days by Western blot analysis; format: cell-based; settings: time 5.0 day; how it was run: as §2

- inhibition [1]: inactive
- inhibition [2]: inactive
- inhibition [3]: inactive
SMILES: O=C(NC[C@H](O)CN1CCCCC1)c1ccnc(NC2CCC2)c1
- Activity (G411): inactive
- Activity (G583): inactive
- Activity (G561): inactive

Reference: ChEMBL document CHEMBL5653632, “PRMT5 inhibition disrupts splicing and stemness in glioblastoma” (Nat Commun, 2021)
